High-throughput results: PubChem BioAssay, Broad Institute
STK33 inh: human STK33 kinase inhibition; Q9BYT3; inhibition, % at 10 µM; AID 2661; actives 0.073% (n = 320,000); purified STK33, MBP phosphorylation, ADP-Glo luminescence;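 active means inhibition at or above 25%, using the most active replicate where run in duplicate; inactive means inhibition below 25%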
GSK3 alpha inh: blocks human GSK-3 alpha kinase | P49840 | ADP-Glo luminescence, 60 min | inhibition, % at 10 µM | actives 0.1% (n = 320,000) | AID 2650;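 active means more than half of replicates show inhibition above 20%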;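 further: GST-tagged GSK-3 alpha with peptide substrate and 25 µM ATP; 0% = DMSO neutral wells and 100% = GW8510 positive control wells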
Dyrk1A ADPGlo: inhibitors of rat Dyrk1A kinase | ADP-Glo luminescence, NFATc1 peptide | inhibition, % at 12.5 µM | AID 504441 | Q63470 | actives 0.43% (n = 310,000); in the data active means inhibition above about 50%;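 further: plate controls were vehicle with enzyme for no effect and no enzyme for full effect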
GSK3B inh: inhibitors of human GSK3beta kinase | P49841 | GST-GSK3beta kinase, ADP-Glo luminescence, 60 min; active compounds read low | activity score (negative = inhibition), % at 10 µM | actives 0.038% (n = 300,000);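 active means more than half of replicate wells score below -50%, meaning over 50% inhibition versus plate controls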;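 further: 0% = median DMSO wells and -100% = median GW8510 positive control wells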
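Test system – GST-tagged human GSK3beta kinase, cell-free · Incubation – 60 min enzyme reaction, room temperature · Signal – ADP-Glo luminescence · Also added – peptide substrate and ATP at 25 µM · Controls – DMSO neutral wells and GW8510 at 20 µM as positive · Buffer or medium – Tris/MgCl2 kinase buffer · Measure – Luminescence-derived activity versus plate DMSO and GW8510 wells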
ADP-Glo artifact: interferes with ADP-Glo luciferase readout without Dyrk1A; shares compounds with Dyrk1A ADPGlo; ADP-Glo luciferase artifact assay, no Dyrk1A, luminescence; AC50, µM (titrated, usually from 12 µM), inactives show at the top dose activity change, negative = inhibition; 1,300 tested, under 10 active;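 active means fitted half-maximal dose AC50 no more than ten times the top valid tested dose, with luminescence dropping as dose rises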
* = called active by the depositor; / = not tested or not shown. The entries come from a sample that favours hits as a whole.

SMILES | STK33 inh | GSK3 alpha inh | Dyrk1A ADPGlo | GSK3B inh | ADP-Glo artifact
Cc1ccc(C(=O)N2CCN(c3ccccn3)CC2)cc1Cl | -1 | 6 | -7 | / | /
O=C1OCC/C1=C\c1ccc(O)cc1 | 9 | 17 | 92* | -7 | 7%
C=CCc1cccc(CNn2cnnc2)c1O | 3 | 6 | -1 | -6 | /
COc1ccc(/C=C/C(=O)Nc2cccc(C(C)=O)c2)cc1 | 2 | -3 | 56* | 1 | 7%
CCCNC(=O)c1cc(S(=O)(=O)N2CCCCC2)c[nH]1 | -1 | -2 | 2 | 4 | /
Nc1cc2ccncc2c2ccccc12 | 19 | 1 | 73* | -2 | 9%
Cc1cccc(-n2nc3c(c2NC(=O)CCC2CCCCC2)CS(=O)C3)c1C (stereo not drawn) | -1 | -3 | 55* | -4 | 11%
